PostGolgi yeast – phenotypic screen on post-Golgi transport, primary screen. 0.9% of 98,000 active. AID 739, 2007. post-Golgi transport phenotypic cell assay. inhibition, % at 10 µM;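 also: yeast cells grown in 1536-well plates; yeast grown about 18 h at 30C before absorbance read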
PostGolgi ctrl – growth inhibition of yeast control strain, primary screen, counter-screen for post-Golgi transport modulator project | efflux-deficient yeast background strain, growth absorbance A615, 16 h | 5% of 98,000 active | AID 738, 2007 | inhibition, % at 10 µM
E coli WT exp – growth inhibitors of wild-type E. coli, primary screen, strain BW25113, expanded library, OD600; OD600 absorbance; growth inhibition, % at 100 µM; 0.15% of 98,000 active; AID 710, 2007;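 active = growth inhibition above about 50% at one test dose, limit read from the data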;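 also: growth measured after 20 h incubation at 37 °C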
Ecoli tolC – growth inhibitors of E. coli tolC mutant, primary screen, strain BW25113 ΔtolC::kan, 384-well | OD615 | growth inhibition, % at 10 µM (by protocol) | 2.2% of 65,000 active | AID 573, 2007;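 active = growth inhibition at or above a cutoff equal to the mean over every tested compound plus 3 SD, cut at about 60% in these data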;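 also: growth measured after 20 h incubation at 37 °C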
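Signal: optical density read at 615 nm; Assay system: E. coli ΔtolC::kan strain BW25113; Times: 20 h incubation with compound, 37 °C; Dosing: 10 µM final, single dose.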
Cav32 inh – Cav3.2 calcium influx blockers – cell-based, Fluo-4 calcium fluorescence, FDSS, MLSMR library, primary screen | 4% of 100,000 active | Cav3.2-expressing cells; hits give low values | Voltage-dependent T-type calcium channel subunit alpha-1H (Homo sapiens), O95180 | B-score at 10 µM;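 active = single-dose well whose peak fluorescence ratio is a statistical outlier from its plate by either plate-standardised score or position-corrected B-score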
Pyk2 oligo antag – antagonists of Pyk2 self-association, primary screen, Q293 cells, FERM NanoBiT luminescence, HTS. Protein-tyrosine kinase 2-beta (Homo sapiens), Q14289. hits give low values. z-score (the deposit names both 25 µM and 10 µM). 0.83% of 99,000 active. AID 1347419, 2020;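 active = Z-score of -3 or lower, scaled per plate to the spread of control and sample wells; inactive = z-score above -3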;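 also: negative z-score means lost luminescence so less FERM oligomerization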
Target sequence (Q14289 whole entry, looked up): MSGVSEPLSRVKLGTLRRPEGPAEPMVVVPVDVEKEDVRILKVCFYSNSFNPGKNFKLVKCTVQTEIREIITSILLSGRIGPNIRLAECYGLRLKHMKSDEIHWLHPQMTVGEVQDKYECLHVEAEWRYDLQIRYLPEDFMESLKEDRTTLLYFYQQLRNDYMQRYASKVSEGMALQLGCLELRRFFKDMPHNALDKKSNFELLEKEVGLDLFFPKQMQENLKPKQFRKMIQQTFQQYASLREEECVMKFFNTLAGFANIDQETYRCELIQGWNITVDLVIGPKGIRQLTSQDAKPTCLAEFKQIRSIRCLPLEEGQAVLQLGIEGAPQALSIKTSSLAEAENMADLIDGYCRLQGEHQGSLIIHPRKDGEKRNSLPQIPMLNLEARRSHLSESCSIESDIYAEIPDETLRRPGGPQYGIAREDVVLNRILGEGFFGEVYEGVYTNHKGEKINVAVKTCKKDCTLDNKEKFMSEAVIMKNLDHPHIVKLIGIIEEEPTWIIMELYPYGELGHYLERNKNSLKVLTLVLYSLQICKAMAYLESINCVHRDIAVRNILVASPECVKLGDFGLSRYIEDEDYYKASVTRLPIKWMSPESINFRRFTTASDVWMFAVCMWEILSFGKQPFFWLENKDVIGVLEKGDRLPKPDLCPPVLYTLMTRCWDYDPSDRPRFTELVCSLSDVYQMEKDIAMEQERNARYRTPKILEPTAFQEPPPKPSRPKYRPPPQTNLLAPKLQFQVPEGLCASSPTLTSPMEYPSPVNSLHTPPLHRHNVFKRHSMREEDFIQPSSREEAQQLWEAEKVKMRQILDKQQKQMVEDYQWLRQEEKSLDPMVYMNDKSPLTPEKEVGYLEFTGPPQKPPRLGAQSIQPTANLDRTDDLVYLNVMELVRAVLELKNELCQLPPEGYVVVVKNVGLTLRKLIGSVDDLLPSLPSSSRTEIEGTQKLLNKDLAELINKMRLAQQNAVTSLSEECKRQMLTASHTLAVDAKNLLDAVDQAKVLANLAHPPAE
Starred values were filed as active, the others as inactive; . = no result given. An excerpt weighted towards active compounds, which were near 8.7% of everything screened. Rule as the data show it, unless noted: active = inhibition above about 30%; inactive = the rest.

SMILES	PostGolgi yeast	PostGolgi ctrl	E coli WT exp	Ecoli tolC	Cav32 inh	Pyk2 oligo antag
Oc1ccc(Nc2nc3ccccc3nc2Nc2ccc(O)cc2)cc1	-3	-6	-1	.	0.72	-4.4*
c1ccc(C2=Nc3ccccc3SC2c2nc3ccccc3[nH]2)cc1 (configuration not stated)	0	3	3	.	-0.02	.
CC(=O)N(CN1C(=O)CCC1=O)c1cccc(Cl)c1	.	.	.	.	.	0.21
CCc1ccc(NC(=O)CCNS(=O)(=O)c2cccc3nsnc23)cc1	6	-5	21	.	0.18	1
CN(CCCNS(=O)(=O)c1cccc2cccnc12)Cc1ccccc1	-6	11	7	.	-0.12	.
Cc1cc(NC(=O)CSc2nc3ccccc3c(=O)n2-c2ccccc2)no1	0	18	-1	.	0.21	0.17
COC(=O)c1cc(OC)c(OC)cc1NC(=S)N1CCCC(CO)C1 (configuration not stated)	0	11	1	.	-0.026	0.24
COC(=O)C1=C(C)N(C)C(C)=C(C(=O)OC)C1c1ccc(F)c(Br)c1	9	53*	6	73*	-6.8*	-3.2*
CCCOc1cccc(C2/C(=C(/O)c3ccncc3)C(=O)C(=O)N2CCCN(C)C)c1 (configuration not stated)	.	.	.	-19	.	.
Cc1oc(-c2ccccc2Cl)nc1Cn1cccc1C1=NC(c2ccccc2)CO1 (configuration not stated)	-10	8	-22	.	-6.7*	-0.04
O=C(Nc1ccc(Br)cc1Cl)Nn1cnnc1	3	34*	7	-8	1.5	-0.44
CCCCOc1ccc(Cl)cc1Nc1nc(NCCO)nc(N2CCCC2)n1	.	.	.	.	0.33	.
Nc1ncc2c(n1)CC(c1ccco1)CC2=O (configuration not stated)	0	3	7	-11	-0.092	0.54
O=c1cc(NCc2ccco2)[nH]c(=O)n1-c1ccc(Br)cc1	5	37*	-3	-3	-0.056	0.59
COc1ccc(OC)c(S(=O)(=O)Nc2ccc(O)c(Sc3ncn[nH]3)c2)c1	-5	43*	-1	0	-0.026	0.09
Cc1csc(NC(=O)c2nc(-c3ccccc3)n(-c3ccccc3)n2)n1	38*	8	-6	1	-2.4	-1.9
Cc1cccc(CSc2nc3sc(C)c(C)c3c(=O)n2Cc2ccco2)c1	-5	4	-16	.	-4.2*	1.3
Cc1ccc(-c2cc(C(=O)NCc3ccc4c(c3)OCO4)[nH]n2)c(O)c1C	-3	31*	-6	5	-1.4	-0.84
Cn1c(=O)c2c(nc(Sc3n[nH]c(N)n3)n2Cc2ccccc2Cl)n(C)c1=O	-8	-2	-4	-1	-0.057	0.66
CCn1c2ccccc2c2nc3ccccc3nc21	-4	34*	0	35	0.18	-0.06
Cc1cccc(CN(CC(=O)N/N=C/c2cccs2)S(=O)(=O)c2ccc(Cl)cc2)c1	-5	12	-7	.	-2.6	-1.8
O=C(OCCN=C1NS(=O)(=O)c2ccccc21)C1CC(=O)N(c2ccc3ccccc3c2)C1 (configuration not stated)	-5	-8	3	.	0.0071	0.95
Cn1c(=O)n(CCc2ccccc2)c(=O)c2c1nc1n2CCCN1Cc1ccccc1	5	13	-16	26	-0.57	-2.4
C(=N\n1cnnc1)/c1nc2ccccc2[nH]1	-2	12	9	.	-0.048	-0.52
O=C(COc1ccc(Cl)cc1)NCCSCc1cccc(Cl)c1	5	39*	-5	.	-4.3*	1.9
SMILES	PostGolgi yeast	PostGolgi ctrl	E coli WT exp	Ecoli tolC	Cav32 inh	Pyk2 oligo antag
Cn1ncc(C#N)c1/N=C/N(Cc1ccccc1)Cc1ccccc1	2	35*	-4	99*	-8.4*	-0.62
CCSc1nnc(NC(=O)C(NC(=O)c2ccc(Cl)cc2)C(C)C)s1 (configuration not stated)	.	.	.	.	.	-0.32
CCOc1ccc(NCc2nnc(SCc3ccccc3Cl)n2-c2ccccc2)cc1	6	9	-20	.	-4.2*	-0.37
Cc1ccc(-c2cn3c(n2)CCCC3)cc1	0	3	1	5	-0.11	1.2
Clc1cccc(CSc2nnc(-c3sccc3-n3cccc3)o2)c1	11	10	-13	.	-2.5	-3.2*
CNC(=O)CN1C(=O)c2cccc3cccc1c23	-2	3	3	.	-0.088	-0.02
CC1CN(c2oc(-c3ccco3)nc2S(=O)(=O)c2ccccc2)CC(C)O1 (configuration not stated)	-3	13	-14	1	0.63	0.66
CCc1nc(N2CCOCC2)c(C#N)c2c1CCCC2	-2	30	7	2	-4.5*	-0.67
Cc1ccccc1N(CC(=O)N/N=C/c1ccc(F)cc1)C(=O)c1ccccc1	8	16	-4	.	-5.6*	-1.5
Cc1cccc(-c2noc(-c3ccccc3C(=O)NCC3CCCO3)n2)c1 (configuration not stated)	-3	31*	4	-11	-0.43	-0.86
CC1=C(C(=O)OCc2ccccc2)C(c2cccnc2)c2c(n(C)c(=O)n(C)c2=O)N1 (configuration not stated)	-2	11	-2	.	-0.0047	-0.03
CCN(CC)C(=O)c1cc2sc3ccccc3c2s1	-7	30*	8	56	-1.8	-0.78
C=C(C)C(=O)Nc1cccc(C2=NOC3(C2)C[C@@H](C(N)=O)N(C(=O)/C=C/C=C/C)C3)c1 (some centres not stated)	.	.	.	.	0.47	.
Cc1ccc(N=Nc2c(N)[nH]n3c(=O)cc(-c4ccccc4)nc23)cc1	20	10	-5	.	-7.5*	-1.8
CCNS(=O)(=O)c1ccc(C)c(-n2cnnn2)c1C	.	.	.	.	0.45	1.4
Cc1cc(NCCCn2ccnc2)n2nc(C)c(-c3ccccc3)c2n1	3	12	-5	.	2.4	-0.25
Cc1ccc(N(Cc2ccc([N+](=O)[O-])cc2)C(=O)c2ccco2)cc1	12	35*	-12	.	-6.7*	-0.33
O=C1C(=O)N(CNc2ccccn2)c2ccccc21	-2	-2	10	.	-0.19	0.24
CCn1c(CNC(=O)COC)nc2ccccc21	-2	6	5	-14	0.022	.
O=C1C2C(C(=O)N1/N=C/c1cc(Br)cc([N+](=O)[O-])c1O)C1C=CC2C12CC2 (configuration not stated)	-2	21	10	.	-6*	-1.7
COc1ccc(C(=O)Cn2c3ccccc3n3nc(CCC(=O)O)c(=O)nc23)cc1OC	-3	6	-2	.	0.28	1.6

Assay outcomes: PubChem, several laboratories
